Test results published in ChEMBL document CHEMBL4316612, “Synthesis of novel dihydrotriazine derivatives bearing 1,3-diaryl pyrazole moieties as potential antibacterial agents” (Bioorg Med Chem Lett, 2019).
Converted amounts (≈) assume the structure as drawn.

How the values were obtained:
Assay type in all cases: functional
[1] = test system: Staphylococcus aureus; assay: Antibacterial activity against quinolone-resistant Staphylococcus aureus CCARM 3505 after 24 hrs by microtiter ELISA; conditions: CCARM 3505, 24 h
Outline: (§1)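 Broth microdilution MIC. Bacteria grown to mid-log phase in Mueller-Hinton broth, diluted 1000-fold, and inoculated at 10^5 CFU/mL. Compounds in DMSO (final ≤0.05%) were given as two-fold serial dilutions, final 64-0.25 µg/mL. Plates were incubated 24 h at 37 °C and growth read at 650 nm. MIC is the lowest concentration giving complete growth inhibition. Three independent experiments; oxacillin and norfloxacin served as positive controls.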

[2] = test system: Staphylococcus aureus; assay: Antibacterial activity against methicillin-resistant Staphylococcus aureus CCARM 3506 after 24 hrs by microtiter ELISA; conditions: CCARM 3506, 24 h; outline: as §1
[3] = test system: Staphylococcus aureus; assay: Antibacterial activity against Staphylococcus aureus RN4220 after 24 hrs by microtiter ELISA; conditions: RN4220, 24 h; outline: as §1
[4] = test system: Staphylococcus aureus; assay: Antibacterial activity against methicillin-resistant Staphylococcus aureus CCARM 3167 after 24 hrs by microtiter ELISA; conditions: CCARM 3167, 24 h; outline: as §1
[5] = test system: Staphylococcus aureus; assay: Antibacterial activity against quinolone-resistant Staphylococcus aureus CCARM 3519 after 24 hrs by microtiter ELISA; conditions: CCARM 3519, 24 h; outline: as §1
[6] = test system: Streptococcus mutans; assay: Antibacterial activity against Streptococcus mutans 3289 after 24 hrs by microtiter ELISA; conditions: Streptococcus mutans, 3289, 24 h
Outline: (§2)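 Two-fold serial broth dilution in Mueller-Hinton broth, final 64-0.25 µg/mL; compounds in DMSO (final ≤0.05%). Mid-log cultures diluted 1000-fold, inoculum 10^5 CFU/mL; oxacillin and norfloxacin as positive controls. After 24 h at 37 °C, growth read at 650 nm on a microtiter ELISA reader; MIC = lowest level giving complete growth inhibition. Run three times.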

[7] = test system: Escherichia coli; assay: Antibacterial activity against Escherichia coli KCTC 1924 after 24 hrs by microtiter ELISA; conditions: KCTC 1924, 24 h; outline: as §2
[8] = test system: Candida albicans; assay: Antifungal activity against Candida albicans 7535 after 24 hrs by microtiter ELISA; conditions: Candida albicans, 7535, 24 h; outline: as §2

CN(C)C1=NC(c2cn(-c3ccc([N+](=O)[O-])cc3[N+](=O)[O-])nc2-c2cccc(Cl)c2)N=C(N)N1 (centres undefined)
MIC [1]: 4 µg/mL (≈ 8.27 µM) | MIC [2]: 4 µg/mL (≈ 8.27 µM) | MIC [3]: 4 µg/mL (≈ 8.27 µM) | MIC [4]: 4 µg/mL (≈ 8.27 µM) | MIC [5]: 16 µg/mL (≈ 33.1 µM) | MIC [6]: 8 µg/mL (≈ 16.5 µM) | MIC [7]: 8 µg/mL (≈ 16.5 µM) | MIC [8]: 8 µg/mL (≈ 16.5 µM)

CN(C)C1=NC(c2cn(-c3ccccc3)nc2-c2cccc(Cl)c2)N=C(N)N1 (centres undefined)
MIC [1]: 32 µg/mL (≈ 81.2 µM) | MIC [2]: 16 µg/mL (≈ 40.6 µM) | MIC [3]: 4 µg/mL (≈ 10.2 µM) | MIC [4]: 16 µg/mL (≈ 40.6 µM) | MIC [5]: 32 µg/mL (≈ 81.2 µM) | MIC [6]: 16 µg/mL (≈ 40.6 µM) | MIC [7]: 8 µg/mL (≈ 20.3 µM) | MIC [8]: 8 µg/mL (≈ 20.3 µM)

CN(C)C1=NC(c2cn(-c3ccc([N+](=O)[O-])cc3[N+](=O)[O-])nc2-c2ccccc2Br)N=C(N)N1 (centres undefined)
MIC [1]: 32 µg/mL (≈ 60.6 µM) | MIC [2]: 32 µg/mL (≈ 60.6 µM) | MIC [3]: 32 µg/mL (≈ 60.6 µM) | MIC [4]: 32 µg/mL (≈ 60.6 µM) | MIC [5]: 64 µg/mL (≈ 121 µM) | MIC [6]: 32 µg/mL (≈ 60.6 µM) | MIC [7]: 32 µg/mL (≈ 60.6 µM) | MIC [8]: 64 µg/mL (≈ 121 µM)

CN(C)C1=NC(c2cn(-c3ccc([N+](=O)[O-])cc3[N+](=O)[O-])nc2-c2ccccc2[N+](=O)[O-])N=C(N)N1 (centres undefined)
MIC [1]: > 64 µg/mL | MIC [2]: > 64 µg/mL | MIC [3]: > 64 µg/mL | MIC [4]: > 64 µg/mL | MIC [5]: > 64 µg/mL | MIC [6]: > 64 µg/mL | MIC [7]: > 64 µg/mL | MIC [8]: > 64 µg/mL

COc1c(N2C[C@@H]3CCCN[C@@H]3C2)c(F)cc2c(=O)c(C(=O)O)cn(C3CC3)c12 [MOXIFLOXACIN]
MIC [3]: 0.25 µg/mL (≈ 0.623 µM) | MIC [5]: 4 µg/mL (≈ 9.96 µM) | MIC [6]: 0.25 µg/mL (≈ 0.623 µM)

CN(C)C1=NC(c2cn(-c3ccc([N+](=O)[O-])cc3[N+](=O)[O-])nc2-c2ccc(F)cc2)N=C(N)N1 (centres undefined)
MIC [1]: 64 µg/mL (≈ 137 µM) | MIC [2]: 32 µg/mL (≈ 68.5 µM) | MIC [3]: 32 µg/mL (≈ 68.5 µM) | MIC [4]: 32 µg/mL (≈ 68.5 µM) | MIC [5]: 64 µg/mL (≈ 137 µM) | MIC [6]: 32 µg/mL (≈ 68.5 µM) | MIC [7]: 32 µg/mL (≈ 68.5 µM) | MIC [8]: 32 µg/mL (≈ 68.5 µM)

OC(Cn1cncn1)(Cn1cncn1)c1ccc(F)cc1F [FLUCONAZOLE]
MIC [8]: 1 µg/mL (≈ 3.27 µM)

NC1=NC(c2cn(-c3ccc([N+](=O)[O-])cc3[N+](=O)[O-])nc2-c2ccccc2Cl)N=C(N2CCOCC2)N1 (centres undefined)
MIC [1]: 32 µg/mL (≈ 60.8 µM) | MIC [2]: 32 µg/mL (≈ 60.8 µM) | MIC [3]: 32 µg/mL (≈ 60.8 µM) | MIC [4]: 32 µg/mL (≈ 60.8 µM) | MIC [5]: 64 µg/mL (≈ 122 µM) | MIC [6]: 64 µg/mL (≈ 122 µM) | MIC [7]: 64 µg/mL (≈ 122 µM) | MIC [8]: 64 µg/mL (≈ 122 µM)

NC1=NC(c2cn(-c3ccc([N+](=O)[O-])cc3[N+](=O)[O-])nc2-c2ccccc2F)N=C(N2CCOCC2)N1 (centres undefined)
MIC [1]: 64 µg/mL (≈ 126 µM) | MIC [2]: 32 µg/mL (≈ 62.8 µM) | MIC [3]: 64 µg/mL (≈ 126 µM) | MIC [4]: 64 µg/mL (≈ 126 µM) | MIC [5]: 64 µg/mL (≈ 126 µM) | MIC [6]: > 64 µg/mL | MIC [7]: 64 µg/mL (≈ 126 µM) | MIC [8]: 64 µg/mL (≈ 126 µM)

CN(C)C1=NC(c2cn(-c3ccccc3)nc2-c2ccc(Br)cc2)N=C(N)N1 (centres undefined)
MIC [1]: 16 µg/mL (≈ 36.5 µM) | MIC [2]: 4 µg/mL (≈ 9.13 µM) | MIC [3]: 8 µg/mL (≈ 18.3 µM) | MIC [4]: 4 µg/mL (≈ 9.13 µM) | MIC [5]: 16 µg/mL (≈ 36.5 µM) | MIC [6]: 16 µg/mL (≈ 36.5 µM) | MIC [7]: 8 µg/mL (≈ 18.3 µM) | MIC [8]: 8 µg/mL (≈ 18.3 µM)

CN(C)C1=NC(c2cn(-c3ccc([N+](=O)[O-])cc3[N+](=O)[O-])nc2-c2ccccc2Cl)N=C(N)N1 (centres undefined)
MIC [1]: 32 µg/mL (≈ 66.1 µM) | MIC [2]: 64 µg/mL (≈ 132 µM) | MIC [3]: 32 µg/mL (≈ 66.1 µM) | MIC [4]: 32 µg/mL (≈ 66.1 µM) | MIC [5]: 64 µg/mL (≈ 132 µM) | MIC [6]: 64 µg/mL (≈ 132 µM) | MIC [7]: 32 µg/mL (≈ 66.1 µM) | MIC [8]: 64 µg/mL (≈ 132 µM)

Cc1ccc(-c2nn(-c3ccccc3)cc2C2N=C(N)NC(N3CCOCC3)=N2)cc1 (centres undefined)
MIC [1]: 64 µg/mL (≈ 154 µM) | MIC [2]: 32 µg/mL (≈ 77 µM) | MIC [3]: 64 µg/mL (≈ 154 µM) | MIC [4]: 32 µg/mL (≈ 77 µM) | MIC [5]: 64 µg/mL (≈ 154 µM) | MIC [6]: 64 µg/mL (≈ 154 µM) | MIC [7]: 64 µg/mL (≈ 154 µM) | MIC [8]: 64 µg/mL (≈ 154 µM)

Cc1ccc(-c2nn(-c3ccccc3)cc2C2N=C(N)NC(N(C)C)=N2)cc1 (centres undefined)
MIC [1]: 64 µg/mL (≈ 171 µM) | MIC [2]: 32 µg/mL (≈ 85.7 µM) | MIC [3]: 32 µg/mL (≈ 85.7 µM) | MIC [4]: 16 µg/mL (≈ 42.8 µM) | MIC [5]: 64 µg/mL (≈ 171 µM) | MIC [6]: 64 µg/mL (≈ 171 µM) | MIC [7]: 32 µg/mL (≈ 85.7 µM) | MIC [8]: 32 µg/mL (≈ 85.7 µM)

NC1=NC(c2cn(-c3ccccc3)nc2-c2ccc(Cl)cc2)N=C(N2CCOCC2)N1 (centres undefined)
MIC [1]: 16 µg/mL (≈ 36.7 µM) | MIC [2]: 16 µg/mL (≈ 36.7 µM) | MIC [3]: 16 µg/mL (≈ 36.7 µM) | MIC [4]: 16 µg/mL (≈ 36.7 µM) | MIC [5]: 16 µg/mL (≈ 36.7 µM) | MIC [6]: 32 µg/mL (≈ 73.4 µM) | MIC [7]: 16 µg/mL (≈ 36.7 µM) | MIC [8]: 16 µg/mL (≈ 36.7 µM)

CN(C)C1=NC(c2cn(-c3ccc([N+](=O)[O-])cc3[N+](=O)[O-])nc2-c2ccccc2F)N=C(N)N1 (centres undefined)
MIC [1]: 64 µg/mL (≈ 137 µM) | MIC [2]: 32 µg/mL (≈ 68.5 µM) | MIC [3]: 64 µg/mL (≈ 137 µM) | MIC [4]: 64 µg/mL (≈ 137 µM) | MIC [5]: 64 µg/mL (≈ 137 µM) | MIC [6]: 64 µg/mL (≈ 137 µM) | MIC [7]: 32 µg/mL (≈ 68.5 µM) | MIC [8]: 32 µg/mL (≈ 68.5 µM)

CCC(C)n1ncn(-c2ccc(N3CCN(c4ccc(OCC5COC(Cn6cncn6)(c6ccc(Cl)cc6Cl)O5)cc4)CC3)cc2)c1=O (centres undefined) [ITRACONAZOLE]
MIC [8]: 0.6 µg/mL (≈ 0.85 µM)
